Results from ChEMBL document CHEMBL1130424, “Stabilized analogs of thymopentin. 1. 4,5-Ketomethylene pseudopeptides” (J Med Chem, 1997).

Test system: CCRF-CEM
Assay: Binding was measured using [3H]thymopentin was compared to the CEM cell binding assay.
Assay type: functional, Homo sapiens
Design: unit not given here

With `CCCC[C@@H](C(=O)N[C@@H](CC(=O)O)C(=O)N[C@H](C(=O)C[C@H](C(=O)O)C(C)C)C(C)C)N(C)C(=O)[C@@H](N)CCCN=C(N)N` as the molecule, how does the Binding read?
The Binding was 2356.

For `CC(C)C[C@H](NC(=O)[C@@H](N)CCCN=C(N)N)C(=O)N[C@@H](CC(=O)O)C(=O)N[C@H](C(=O)C[C@H](Cc1ccccc1)C(=O)O)C(C)C`, which Binding is on record?
Its Binding is 1851.

Which Binding does the source give for `CC(C)[C@H](NC(=O)[C@H](CC(=O)O)NC(=O)[C@H](C)NC(=O)[C@@H](N)CCCN=C(N)N)C(=O)C[C@H](Cc1ccccc1)C(=O)O` here?
Its Binding is 1780.

For `CCCC[C@@H](C(=O)N[C@@H](CC(=O)O)C(=O)N[C@H](C(=O)C[C@H](Cc1ccccc1)C(=O)O)C(C)C)N(C)C(=O)[C@@H](N)CCCN=C(N)N`, which Binding is on record?
The Binding was 2356.

With `CCCC[C@H](NC(=O)[C@@H](N)CCCN=C(N)N)C(=O)N[C@@H](CC(=O)O)C(=O)N[C@@H](C(C)C)C1CC(Cc2ccccc2)C(=O)O1` (some centres not stated) as the molecule, how does the Binding read?
The Binding was 2771.

Which Binding does the source give for `CCCC[C@H](NC(=O)[C@@H](N)CCCN=C(N)N)C(=O)N[C@@H](CC(=O)O)C(=O)N[C@@H](C(C)C)C(O)C[C@H](Cc1ccccc1)C(=O)O` (some centres not stated) here?
Its Binding is 2400.

For `CC(C)[C@H](NC(=O)[C@H](CC(=O)O)NC(=O)[C@H](CCCCN)NC(=O)[C@@H](N)CCCN=C(N)N)C(=O)C[C@H](Cc1ccccc1)C(=O)O` (stereo in doubt; 1a -A), which Binding is on record?
Its Binding is 1735.

With `CC(C)[C@H](NC(=O)[C@H](CC(=O)O)NC(=O)[C@H](CCCCN)NC(=O)[C@@H](N)CCCN=C(N)N)C(=O)C[C@H](Cc1ccccc1)C(=O)O` (stereo in doubt; 1a-B) as the molecule, how does the Binding read?
The Binding was 1673.

With `CC(C)[C@H](NC(=O)[C@H](CC(=O)O)NC(=O)[C@@H]1CCCN1C(=O)[C@@H](N)CCCN=C(N)N)C(=O)C[C@H](Cc1ccccc1)C(=O)O` (stereo in doubt; 1b-A) as the molecule, how does the Binding read?
Its Binding is 1843.

Test system: CCRF-CEM
Assay: Efficacy was measured as the percentage binding to CEM cells.
Assay type: functional, Homo sapiens
Method in brief: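 CEM T-cells, subcultured in RPMI-1640 with 20% serum and stored frozen, were set at 5×10^6 cells/0.1 mL binding buffer (RPMI-1640 with bacitracin). Unlabeled competitor was added at 10^-6–10^-3 M, then [3H]thymopentin (37 Ci/mmol, 548 000 cpm). Incubation was 25 °C for 30 min, followed by two ice-cold washes and scintillation counting. Values are means of replicates at 10^-4 and 10^-3 M.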

Which Efficacy does the source give for `CCCC[C@@H](C(=O)N[C@@H](CC(=O)O)C(=O)N[C@H](C(=O)C[C@H](C(=O)O)C(C)C)C(C)C)N(C)C(=O)[C@@H](N)CCCN=C(N)N` here?
The Efficacy was 37.

Which Efficacy does the source give for `CC(C)C[C@H](NC(=O)[C@@H](N)CCCN=C(N)N)C(=O)N[C@@H](CC(=O)O)C(=O)N[C@H](C(=O)C[C@H](Cc1ccccc1)C(=O)O)C(C)C` here?
The Efficacy was 65.

For `CC(C)[C@H](NC(=O)[C@H](CC(=O)O)NC(=O)[C@H](C)NC(=O)[C@@H](N)CCCN=C(N)N)C(=O)C[C@H](Cc1ccccc1)C(=O)O`, which Efficacy is on record?
The Efficacy was 67.

With `CCCC[C@@H](C(=O)N[C@@H](CC(=O)O)C(=O)N[C@H](C(=O)C[C@H](Cc1ccccc1)C(=O)O)C(C)C)N(C)C(=O)[C@@H](N)CCCN=C(N)N` as the molecule, how does the Efficacy read?
The Efficacy was 37.

With `CCCC[C@H](NC(=O)[C@@H](N)CCCN=C(N)N)C(=O)N[C@@H](CC(=O)O)C(=O)N[C@@H](C(C)C)C1CC(Cc2ccccc2)C(=O)O1` (some centres not stated) as the molecule, how does the Efficacy read?
The Efficacy was 16.

For `CCCC[C@H](NC(=O)[C@@H](N)CCCN=C(N)N)C(=O)N[C@@H](CC(=O)O)C(=O)N[C@@H](C(C)C)C(O)C[C@H](Cc1ccccc1)C(=O)O` (some centres not stated), which Efficacy is on record?
Its Efficacy is 35.

For `CC(C)[C@H](NC(=O)[C@H](CC(=O)O)NC(=O)[C@H](CCCCN)NC(=O)[C@@H](N)CCCN=C(N)N)C(=O)C[C@H](Cc1ccccc1)C(=O)O` (stereo in doubt; 1a -A), which Efficacy is on record?
Its Efficacy is 70.

With `CC(C)[C@H](NC(=O)[C@H](CC(=O)O)NC(=O)[C@H](CCCCN)NC(=O)[C@@H](N)CCCN=C(N)N)C(=O)C[C@H](Cc1ccccc1)C(=O)O` (stereo in doubt; 1a-B) as the molecule, how does the Efficacy read?
The Efficacy was 73.

With `CC(C)[C@H](NC(=O)[C@H](CC(=O)O)NC(=O)[C@@H]1CCCN1C(=O)[C@@H](N)CCCN=C(N)N)C(=O)C[C@H](Cc1ccccc1)C(=O)O` (stereo in doubt; 1b-A) as the molecule, how does the Efficacy read?
The Efficacy was 64.

Test system: not listed separately
Assay: Half life by HPLC methods that permitted quantitative resolution of the decrease of TP-5 and the appearance of degradation products by absorbance in human heparinized serum; Not degraded
Assay type: ADME

For `CCCC[C@@H](C(=O)N[C@@H](CC(=O)O)C(=O)N[C@H](C(=O)C[C@H](Cc1ccccc1)C(=O)O)C(C)C)N(C)C(=O)[C@@H](N)CCCN=C(N)N`, which T1/2 is on record?
The T1/2 was “Not degraded”.

Test system: not listed separately
Assay: Half life by HPLC methods that permitted quantitative resolution of the decrease of TP-5 and the appearance of degradation products by absorbance in heparinized mouse serum.
Assay type: ADME
Method in brief: (§1)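 Mouse serum was prepared from whole blood with heparin sodium or EDTA as anticoagulant. Compounds were incubated for variable times, and incubation was ended by TFA to 10% (v/v) final, then 1 h at 0 °C and protein removal by centrifugation. Half-life came from HPLC absorbance following disappearance of parent and appearance of degradation products.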

For `CC(C)[C@H](NC(=O)[C@H](CC(=O)O)NC(=O)[C@@H]1CCCN1C(=O)[C@@H](N)CCCN=C(N)N)C(=O)C[C@H](Cc1ccccc1)C(=O)O` (stereo in doubt; 1b-A), which half-life is on record?
Its half-life is 4.5 min.

Test system: not listed separately
Assay: Half life by HPLC methods that permitted quantitative resolution of the decrease of TP-5 and the appearance of degradation products by absorbance, heparinized mouse serum; Not degraded
Assay type: ADME
Method in brief: as §1

For `CCCC[C@@H](C(=O)N[C@@H](CC(=O)O)C(=O)N[C@H](C(=O)C[C@H](C(=O)O)C(C)C)C(C)C)N(C)C(=O)[C@@H](N)CCCN=C(N)N`, which T1/2 is on record?
The T1/2 was “Not degraded”.

Test system: not listed separately
Assay: Half life by HPLC methods that permitted quantitative resolution of the decrease of TP-5 and the appearance of degradation products by absorbance in human heparinized serum
Assay type: ADME

Which half-life does the source give for `CC(C)[C@H](NC(=O)[C@H](CC(=O)O)NC(=O)[C@H](CCCCN)NC(=O)[C@@H](N)CCCN=C(N)N)C(=O)C[C@H](Cc1ccccc1)C(=O)O` (stereo in doubt; 1a -A) here?
The half-life was 2 min.

Which half-life does the source give for `CC(C)[C@H](NC(=O)[C@H](CC(=O)O)NC(=O)[C@@H]1CCCN1C(=O)[C@@H](N)CCCN=C(N)N)C(=O)C[C@H](Cc1ccccc1)C(=O)O` (stereo in doubt; 1b-A) here?
The half-life was 6 min.

Test system: not listed separately
Assay: Half life by HPLC methods that permitted quantitative resolution of the decrease of TP-5 and the appearance of degradation products by absorbance in EDTA-treated mouse serum
Assay type: ADME, organism-based
Method in brief: as §1

Which half-life does the source give for `CC(C)[C@H](NC(=O)[C@H](CC(=O)O)NC(=O)[C@H](CCCCN)NC(=O)[C@@H](N)CCCN=C(N)N)C(=O)C[C@H](Cc1ccccc1)C(=O)O` (stereo in doubt; 1a -A) here?
The half-life was 4.9 min.

Which half-life does the source give for `CC(C)[C@H](NC(=O)[C@H](CC(=O)O)NC(=O)[C@@H]1CCCN1C(=O)[C@@H](N)CCCN=C(N)N)C(=O)C[C@H](Cc1ccccc1)C(=O)O` (stereo in doubt; 1b-A) here?
The half-life was 17 min.

Test system: not listed separately
Assay: Half life by HPLC methods that permitted quantitative resolution of the decrease of TP-5 and the appearance of degradation products by absorbance in heparinized mouse serum; Not degraded
Assay type: ADME
Method in brief: as §1

For `CCCC[C@@H](C(=O)N[C@@H](CC(=O)O)C(=O)N[C@H](C(=O)C[C@H](Cc1ccccc1)C(=O)O)C(C)C)N(C)C(=O)[C@@H](N)CCCN=C(N)N`, which T1/2 is on record?
The T1/2 was “Not degraded”.

Test system: not listed separately
Assay: Half life by HPLC methods that permitted quantitative resolution of the decrease of TP-5 and the appearance of degradation products by absorbance, human heparinized serum; Not degraded
Assay type: ADME

Which T1/2 does the source give for `CCCC[C@@H](C(=O)N[C@@H](CC(=O)O)C(=O)N[C@H](C(=O)C[C@H](C(=O)O)C(C)C)C(C)C)N(C)C(=O)[C@@H](N)CCCN=C(N)N` here?
The T1/2 was “Not degraded”.
